This is a sample that favours compounds with a hit; in the whole collection about 4.9% have one here.
STAT3 act – STAT3 signaling activation; U3A cells, IL-6 STAT3-luciferase reporter, luminescence; 100% = signal with IL-6 EC80 alone; 190,000 tested, 0.91% active; AID 871; activation (% of control), % at 5.6 µM;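 active means activation above the screen-wide mean of compound activation plus 3 SD, cut at about 130% in these data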
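System – human U3A cells carrying STAT3-luciferase construct · Probe or stimulus – Interleukin-6, 33 ng/mL · Schedule – compound 1 h, then IL-6 6 h at 37 °C · Signal – luminescence from STAT3-driven luciferase reporter · Evaluation – percent of IL-6-only median luminescence · Benchmarks – IL-6-only high control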
APP 5'UTR act – APP 5'UTR luciferase reporter activation; SH-SY5Y APP 5'UTR luciferase reporter, luminescence; zero percent = DMSO vehicle wells; activation, % at 2 µM; 190,000 tested, 1% active; AID 1276;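 active means activation above a set limit, based on mean plus 3 SD of controls, cut at about 140% in these data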
STAT1 activator – increases IFN-gamma driven STAT1 reporter signal; NIH 3T3 STAT1-luciferase reporter, luminescence; 100% = IFN-gamma alone, no compound; activation (% of control), % at 5.5 µM; 200,000 tested, 2.6% active; AID 932;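 active means activation above the screen-wide mean activation plus 3 SD, cut at about 130% in these data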
STAT3 blocker – inhibitors of IL-6 induced STAT3 signaling | U3A cells, IL-6 STAT3-luciferase reporter, luminescence; host cell line lacks STAT1 | inhibition, % at 5.5 µM | 190,000 tested, 0.89% active | AID 862;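 active means inhibition above the mean inhibition across all screened compounds plus 3 SD, cut at about 44% in these data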
STAT1 blocker – inhibitors of IFN-gamma induced STAT1 signaling; inhibition, % at 5.5 µM; 200,000 tested, 0.35% active; NIH 3T3 STAT1-luciferase reporter, luminescence;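 active means inhibition above a set limit, the mean inhibition across all tested compounds plus 3 SD, cut at about 34% in these data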
NF-kB neuron act – raises NF-kB expression in human neuronal cells. NF-kB reporter expression; active compounds read high. fold change at 12.5 µM. 190,000 tested, 1.6% active. AID 1239; in the data active means fold change above about 3.3
Each line names hits and unclear results; the compound was inactive in the other large screens.

COc1ccc(-c2csc(-c3[nH]cnc3N)n2)cc1	none
Cc1ccccc1OCc1nc(-c2ccccc2)no1	STAT1 activator 136.9
C/C(=N\NC(=O)c1nn(C)cc1Br)c1cccc(NC(=O)C(C)(C)C)c1	none
Clc1ccc(-c2cnc3ccccc3n2)cc1	APP 5'UTR act 135, NF-kB neuron act 3.3
O=C(/C=C/Nc1ccccc1C(F)(F)F)c1ccco1	APP 5'UTR act 228, NF-kB neuron act 6.7
CCCCC(=O)N/N=C(\C)c1cccc(NC(=O)C2CC2)c1	none
Cc1ccc(C(=O)NNC(=O)CSc2n[nH]c(-c3cccnc3)n2)cc1	none
CN(C)/C=C/C(=O)c1ccc(Cl)s1	none
C#CCNC(=O)C1=C[C@@H](c2coc3ccccc3c2=O)C[C@@H](OCc2ccc(CO)cc2)O1	none (no result: STAT3 act, STAT3 blocker)
NS(=O)(=O)c1ccc(N/N=C/c2ccc3c(c2)OCO3)c([N+](=O)[O-])c1	none
O=C(CSC1=NCCN1)Nc1cccc([N+](=O)[O-])c1	STAT1 activator 133
O=C(Nc1ccccc1-c1nnn(CC(=O)N2CCOCC2)n1)c1ccccc1F	none
O=C(Nc1ccc2c(c1)CCC2)c1cnccn1	STAT1 activator 142.7
O=c1n(-c2ccccc2)c(=O)n2n1CC(O)C2	none
O=c1c2ccccc2nnn1CSc1ncnc2ccccc12	none
O=c1nc(Nc2ccccc2)sc2ccc([N+](=O)[O-])cc12	none
NS(=O)(=O)c1cc(C(=O)OCC(=O)c2ccc3c(c2)OCCO3)ccc1Cl	NF-kB neuron act 9.8
CCOC(=O)c1nn(-c2ccc(C)cc2)cc1O	APP 5'UTR act 137, NF-kB neuron act 4.1
O=C(CN1C2=NCCCN2c2ccccc21)c1ccc(Cl)cc1Cl	none
COC(=O)CC(=O)CSc1nc2c(cc1C#N)CCCCC2	NF-kB neuron act 5
O=c1[nH]c(-c2ccco2)nc2sc3c(c12)CCCC3	APP 5'UTR act 154.2, STAT1 activator 149.4, NF-kB neuron act 5.78
Cc1ccc(S(=O)(=O)CCC(=O)OCn2nnc3ccccc3c2=O)cc1	none
Cc1cccc(N2C(=O)CCC2=O)n1	none
COc1ccc(/C(N)=N/OC(=O)c2cccc([N+](=O)[O-])c2)cc1OC	none (no result: APP 5'UTR act)
COc1ccc(-c2cc(C(=O)NCC3CCCO3)c3ccccc3n2)cc1 (stereo not given)	none
O=[N+]([O-])c1ccc2c(c1)nc1n2CCCCC1	none
Cc1c(Cl)c(=O)n2c(=O)c(Cl)c(C)n12	none
C/C(=N/O)c1ccc(Oc2cnccn2)cc1	none
Fc1ccc(F)c(C2=NNC(=Nc3ccccc3F)SC2)c1	STAT1 activator 143, NF-kB neuron act 5.1
N/C(=N\OC(=O)c1cc(Br)ccc1Cl)c1ccccn1	APP 5'UTR act 180, NF-kB neuron act 6
COc1ccc(C(=O)OCC(=O)N2CCCC2=O)c(OC)c1	STAT1 activator 139.0
O=S(=O)(Cc1cc(N2CCOCC2)nc(-c2ccccn2)n1)c1ccccc1	none
C=CCN(c1ccc(C(=O)Nc2ccc(NC(C)=O)cc2)cc1)S(C)(=O)=O	none
O=C(O)CCC(=O)Nc1nnc(C(F)(F)F)s1	none
O=S(=O)(NCCCN1CCN(c2ccccc2F)CC1)c1cccc2cccnc12	none
NC(=O)c1ccc(NC(=O)c2ccc3c(c2)OCO3)cc1	STAT1 activator 139
N#CC1=C(N)Oc2cc(N)ccc2C1c1cccnc1 (stereo not given)	none
CCOC(=O)c1noc(C)c1C(=O)Nc1nc(C)cc(C)n1	none
Cc1cc(C(=O)COC(=O)c2ccccc2O)c(C)n1Cc1cccs1	STAT3 blocker 104, STAT1 blocker 75
COc1cc(C)ccc1OCCCOc1ccccc1Cl	STAT1 activator 144
CCCCCc1ccc(-c2ccc(/C=C/C(N)=O)cc2)nc1	none
CC1CCc2cc(F)ccc2N1S(=O)(=O)c1ccc(Cl)nc1 (stereo not given)	none
O=C(Nc1ccc2c(c1)OCO2)c1cnn2cccnc12	STAT1 activator 130
O=C1CC(C(=O)Nc2ccccc2)S/C(=N\NC(=O)c2ccccc2Cl)N1 (stereo not given)	none
O=S(=O)(c1ccccc1)n1cc(-c2ccccn2)c(N2CCOCC2)n1	APP 5'UTR act 213
C=CCN1N=C(/C=C/c2ccc(C)cc2)CCC1=O	STAT1 activator 137
O=C(Cc1csc(Nc2nc(=S)[nH]c3ccccc23)n1)NCc1cccc(Cl)c1	none
COc1ccc(-c2nc(-c3ccccn3)no2)cc1	STAT3 blocker 109, STAT1 blocker 96
COc1cc(C)ccc1OCCOc1ccccc1Cl	none
Nc1nc(SCC(=O)Nc2ccc3c(c2)OCO3)n[nH]1	none
Nc1nnnn1/N=C/c1ccc(O)cc1	none (no result: APP 5'UTR act)
O=C(NC1CCCCC1)c1cc2nc3c(c(C(F)(F)F)n2n1)CCCC3	STAT1 activator 130
CC1CCC/C(=N\Nc2ccc(Cl)c(C(=O)O)c2)C1 (stereo not given)	APP 5'UTR act 217
CCN(CC)C(C)C(=O)NCC1(c2ccccc2)CCOCC1 (stereo not given)	none
CNC(=O)c1cc2c(s1)-c1ccccc1CC2	STAT1 activator 144
CN(C(=O)c1ccc(OC2CCN(CCc3ccccc3)CC2)cc1)C1CCCCC1	none
O=c1c2c3c(sc2ncn1/N=C/c1cccnc1)CCCC3	STAT1 activator 138.6
COc1ccccc1N1CCN(S(=O)(=O)c2ccc3c(c2)n(C)c(=O)n3C)CC1	none
S=C(c1ccc(-c2cccc(Cl)c2)o1)N1CCCCC1	APP 5'UTR act 180, STAT1 activator 147
CN=c1scc(-c2ccccc2F)n1/N=C/c1ccc[nH]1	STAT3 blocker 110, STAT1 blocker 97
COc1ccc(/C=N/NC(=O)CCc2c(C)n[nH]c2C)cc1O	none
Cc1ccc(NC(=O)c2ocnc2C)cc1Cl	STAT1 activator 145
O=S(=O)([N-]c1nc2ccccc2nc1-[n+]1ccc(-c2ccncc2)cc1)c1ccccc1	STAT1 activator 129
CCN(CCn1cccn1)C(=O)CCc1nnc(CCCc2ccccc2)o1	STAT1 activator 147, NF-kB neuron act 4.1
c1ccc(-c2nc3ccccc3o2)nc1	none
C=CCOC(=O)/C(=C\c1cccc2ccccc12)NC(=O)c1ccccc1	STAT1 activator 136
COCCNC(=S)NNc1ccccc1[N+](=O)[O-]	STAT3 act 136
COc1cccc(CNc2cnc3ccccc3c2)c1O	NF-kB neuron act 7.6
O=C(CSc1nc2cc([N+](=O)[O-])ccc2n1-c1ccc(F)cc1)NC1CCS(=O)(=O)C1 (stereo not given)	none
CSc1nc2ccc(NC(=O)c3ccc(F)c(F)c3)cc2s1	STAT1 activator 140.0
CCC(C)Nc1nc(-c2cccc(OC)c2O)nc2ccccc12 (stereo not given)	none
